ChEMBL document CHEMBL1154781, “Synthesis and antimicrobial activity of some new N-acyl substituted phenothiazines” (2009)
In brackets after ≈: the same amount, converted by molar mass. Activity calls are given as the source filed them. The rule behind the calls is not given here.

How the values were obtained:
Candida albicans [1] = assay: Antifungal activity against Candida albicans NCIM 300 at 10 ug/ml after 2 to 3 days by serial plate dilution method; format: functional; conditions: read-out: IZ
Outline: (§1)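 For the fungal lawn, a loopful of each strain was suspended in 3 ml normal saline and spread on agar plates. Excess suspension was decanted and the plates were dried 1 h at 37 °C. Wells were punched and labeled. Plates, including a triplicate control, were held at 37 °C for 2–3 days. Zones of inhibition and MIC were recorded against fluconazole as standard.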

Aspergillus fumigatus [2] = assay: Antifungal activity against Aspergillus fumigatus NCIM 902 at 10 ug/ml after 2 to 3 days by serial plate dilution method; format: functional; conditions: read-out: IZ; outline: as §1
Aspergillus flavus [3] = assay: Antifungal activity against Aspergillus flavus NCIM 524 after 2 to 3 days by serial plate dilution method; format: functional; outline: as §1
Aspergillus flavus [4] = assay: Antifungal activity against Aspergillus flavus NCIM 524 at 10 ug/ml after 2 to 3 days by serial plate dilution method; format: functional; conditions: read-out: IZ; outline: as §1
Aspergillus niger [5] = assay: Antifungal activity against Aspergillus niger NCIM 617 after 2 to 3 days by serial plate dilution method; format: functional; outline: as §1
Aspergillus niger [6] = assay: Antifungal activity against Aspergillus niger NCIM 617 at 10 ug/ml after 2 to 3 days by serial plate dilution method; format: functional; conditions: read-out: IZ; outline: as §1
Candida albicans [7] = assay: Antifungal activity against Candida albicans NCIM 300 after 2 to 3 days by serial plate dilution method; format: functional; outline: as §1
Aspergillus fumigatus [8] = assay: Antifungal activity against Aspergillus fumigatus NCIM 902 after 2 to 3 days by serial plate dilution method; format: functional; outline: as §1
Pseudomonas aeruginosa [9] = assay: Antibacterial activity against Pseudomonas aeruginosa ATCC 27853 at >50 ug/ml after 24 hrs by disc diffusion method; format: functional, organism-based
Outline: (§2)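 Bacterial strains tested on discs at each concentration, placed in triplicate in nutrient agar seeded with fresh bacteria; incubated 37 °C for 24 h. Ciprofloxacin served as reference, with solvent and growth controls. Zones of inhibition and MICs were recorded.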

Staphylococcus aureus [10] = assay: Antibacterial activity against Staphylococcus aureus ATCC 25923 at after 24 hrs by disc diffusion method; format: functional; conditions: ATCC 25923, 24 h; outline: as §2
Staphylococcus aureus [11] = assay: Antibacterial activity against Staphylococcus aureus ATCC 25923 at 10 ug/ml after 24 hrs by disc diffusion method; format: functional; conditions: ATCC 25923, 24 h, read-out: IZ; outline: as §2
Escherichia coli [12] = assay: Antibacterial activity against Escherichia coli ATCC 25922 after 24 hrs by disc diffusion method; format: functional; conditions: ATCC 25922, 24 h; outline: as §2
Escherichia coli [13] = assay: Antibacterial activity against Escherichia coli ATCC 25922 at 10 ug/ml after 24 hrs by disc diffusion method; format: functional; conditions: ATCC 25922, 24 h, read-out: IZ; outline: as §2
Bacillus subtilis [14] = assay: Antibacterial activity against Bacillus subtilis ATCC 11774 at 15 ug/ml after 24 hrs by disc diffusion method; format: functional; conditions: ATCC 11774, 24 h, read-out: IZ; outline: as §2
Bacillus subtilis [15] = assay: Antibacterial activity against Bacillus subtilis ATCC 11774 after 24 hrs by disc diffusion method; format: functional; conditions: ATCC 11774, 24 h; outline: as §2
Candida albicans [16] = assay: Antifungal activity against Candida albicans NCIM 300 at >50 ug/ml after 2 to 3 days by serial plate dilution method; format: functional, organism-based; outline: as §1
Aspergillus niger [17] = assay: Antifungal activity against Aspergillus niger NCIM 617 at >50 ug/ml after 2 to 3 days by serial plate dilution method; format: functional, organism-based; outline: as §1
Pseudomonas aeruginosa [18] = assay: Antibacterial activity against Pseudomonas aeruginosa ATCC 27853 after 24 hrs by disc diffusion method; format: functional; conditions: ATCC 27853, 24 h; outline: as §2
Pseudomonas aeruginosa [19] = assay: Antibacterial activity against Pseudomonas aeruginosa ATCC 27853 at 10 ug/ml after 24 hrs by disc diffusion method; format: functional; conditions: ATCC 27853, 24 h, read-out: IZ; outline: as §2
Staphylococcus aureus [20] = assay: Antibacterial activity against Staphylococcus aureus ATCC 25923 at >50 ug/ml after 24 hrs by disc diffusion method; format: functional, organism-based; outline: as §2
Bacillus subtilis [21] = assay: Antibacterial activity against Bacillus subtilis ATCC 11774 at >50 ug/ml after 24 hrs by disc diffusion method; format: functional, organism-based; outline: as §2
Escherichia coli [22] = assay: Antibacterial activity against Escherichia coli ATCC 25922 at >50 ug/ml after 24 hrs by disc diffusion method; format: functional, organism-based; outline: as §2

Structure (SMILES)	zone of inhibition at 10 µg/mL (Candida albicans [1]) [mm]	zone of inhibition at 10 µg/mL (Aspergillus fumigatus [2]) [mm]	MIC (Aspergillus flavus [3]) [µg/mL]	zone of inhibition at 10 µg/mL (Aspergillus flavus [4]) [mm]	MIC (Aspergillus niger [5]) [µg/mL]	zone of inhibition at 10 µg/mL (Aspergillus niger [6]) [mm]	MIC (Candida albicans [7]) [µg/mL]	MIC (Aspergillus fumigatus [8]) [µg/mL]	Activity (Pseudomonas aeruginosa [9])	MIC (Staphylococcus aureus [10]) [µg/mL]	zone of inhibition at 10 µg/mL (Staphylococcus aureus [11]) [mm]	MIC (Escherichia coli [12]) [µg/mL]	zone of inhibition at 10 µg/mL (Escherichia coli [13]) [mm]	zone of inhibition at 15 µg/mL (Bacillus subtilis [14]) [mm]	MIC (Bacillus subtilis [15]) [µg/mL]	MIC (Pseudomonas aeruginosa [18]) [µg/mL]	zone of inhibition at 10 µg/mL (Pseudomonas aeruginosa [19]) [mm]	other results
OC(Cn1cncn1)(Cn1cncn1)c1ccc(F)cc1F [FLUCONAZOLE]	21	20	10 (≈ 32.7 µM)	24	10 (≈ 32.7 µM)	23	10 (≈ 32.7 µM)	10 (≈ 32.7 µM)										
O=C1c2ccccc2C(=O)N1CC(=O)N1c2ccccc2Sc2ccccc21	17	20	10 (≈ 25.9 µM)	22	10 (≈ 25.9 µM)	23	10 (≈ 25.9 µM)	15 (≈ 38.8 µM)	inactive	10 (≈ 25.9 µM)	20	10 (≈ 25.9 µM)	22	17	15 (≈ 38.8 µM)			
CC(=O)c1ccc2c(c1)N(C(=O)CN1C(=O)C=CC1=O)c1ccccc1S2		16	25 (≈ 66.1 µM)	18				30 (≈ 79.3 µM)		15 (≈ 39.6 µM)	16	20 (≈ 52.9 µM)	18	16	15 (≈ 39.6 µM)	15 (≈ 39.6 µM)	17	Activity (Candida albicans [16]): inactive; Activity (Aspergillus niger [17]): inactive
O=C1C=CC(=O)N1CC(=O)N1c2ccccc2Sc2ccc(C(F)(F)F)cc21	19	10	20 (≈ 49.5 µM)	19	20 (≈ 49.5 µM)	19	20 (≈ 49.5 µM)	30 (≈ 74.2 µM)				10 (≈ 24.7 µM)	19	17	15 (≈ 37.1 µM)	15 (≈ 37.1 µM)	19	Activity (Staphylococcus aureus [20]): inactive
CC(=O)c1ccc2c(c1)N(C(=O)CN1C(=O)CCC1=O)c1ccccc1S2		13	25 (≈ 65.7 µM)	20	20 (≈ 52.6 µM)	26		15 (≈ 39.4 µM)	inactive			10 (≈ 26.3 µM)	24					Activity (Candida albicans [16]): inactive; Activity (Staphylococcus aureus [20]): inactive; Activity (Bacillus subtilis [21]): inactive
O=C1CCC(=O)N1CC(=O)N1c2ccccc2Sc2ccc(C(F)(F)F)cc21	19	19	10 (≈ 24.6 µM)	23	20 (≈ 49.2 µM)	21	20 (≈ 49.2 µM)	15 (≈ 36.9 µM)		15 (≈ 36.9 µM)	18	20 (≈ 49.2 µM)	21	14	25 (≈ 61.5 µM)	15 (≈ 36.9 µM)	19	
O=C1C=CC(=O)N1CC(=O)N1c2ccccc2Sc2ccccc21	17	15	20 (≈ 59.5 µM)	18	20 (≈ 59.5 µM)	17	20 (≈ 59.5 µM)	20 (≈ 59.5 µM)		15 (≈ 44.6 µM)	15	10 (≈ 29.7 µM)	20	16	15 (≈ 44.6 µM)	15 (≈ 44.6 µM)	17	
O=C1CCC(=O)N1CC(=O)N1c2ccccc2Sc2ccc(Cl)cc21	13	18	25 (≈ 67.1 µM)	12	20 (≈ 53.6 µM)	23	25 (≈ 67.1 µM)	20 (≈ 53.6 µM)		30 (≈ 80.5 µM)	12	15 (≈ 40.2 µM)	16	14	30 (≈ 80.5 µM)	15 (≈ 40.2 µM)	16	
O=C(O)c1cn(C2CC2)c2cc(N3CCNCC3)c(F)cc2c1=O [CIPROFLOXACIN]										10 (≈ 30.2 µM)	21			22	10 (≈ 30.2 µM)	10 (≈ 30.2 µM)	23	
O=C1c2ccccc2C(=O)N1CC(=O)N1c2ccccc2Sc2ccc(Cl)cc21	18	19	10 (≈ 23.8 µM)	21	10 (≈ 23.8 µM)	24	10 (≈ 23.8 µM)	10 (≈ 23.8 µM)		10 (≈ 23.8 µM)	19	10 (≈ 23.8 µM)	23	13	30 (≈ 71.3 µM)	10 (≈ 23.8 µM)	18	
O=C1c2ccccc2C(=O)N1CC(=O)N1c2ccccc2Sc2ccc(C(F)(F)F)cc21	21	18	10 (≈ 22 µM)	22	10 (≈ 22 µM)	21	10 (≈ 22 µM)	10 (≈ 22 µM)	inactive					14	25 (≈ 55 µM)			Activity (Staphylococcus aureus [20]): inactive; Activity (Escherichia coli [22]): inactive
CC(=O)c1ccc2c(c1)N(C(=O)CN1C(=O)c3ccccc3C1=O)c1ccccc1S2	14	19	10 (≈ 23.3 µM)	22	10 (≈ 23.3 µM)	25	10 (≈ 23.3 µM)	15 (≈ 35 µM)	inactive	10 (≈ 23.3 µM)	19	10 (≈ 23.3 µM)	21	16	15 (≈ 35 µM)			
O=C1C=CC(=O)N1CC(=O)N1c2ccccc2Sc2ccc(Cl)cc21	17	16	20 (≈ 53.9 µM)	15	20 (≈ 53.9 µM)	18	20 (≈ 53.9 µM)	20 (≈ 53.9 µM)		15 (≈ 40.5 µM)	18	10 (≈ 27 µM)	20			15 (≈ 40.5 µM)	17	Activity (Bacillus subtilis [21]): inactive
O=C1CCC(=O)N1CC(=O)N1c2ccccc2Sc2ccccc21	17	19	15 (≈ 44.3 µM)	24	20 (≈ 59.1 µM)	19	15 (≈ 44.3 µM)	20 (≈ 59.1 µM)	inactive			10 (≈ 29.6 µM)	24	18	15 (≈ 44.3 µM)			Activity (Staphylococcus aureus [20]): inactive
